Consider 3 compounds from ChEMBL document CHEMBL3745596, “Chlorophenoxy aminoalkyl derivatives as histamine H(3)R ligands and antiseizure agents” (Bioorg Med Chem, 2016).

Data set [1] relates to Mus musculus. In words: Neurotoxicity in CF1 albino mouse at 300 mg/kg, ip after 4 hrs by rotarod test. The note with it: in vivo. It counts as toxicity, organism-based. Summed up: (§1)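 Rotarod neurotoxicity in male albino CF-1 mice dosed ip with compound suspended in 0.5% methylcellulose. Animal placed on a 1 inch diameter knurled plastic rod rotating at 6 rpm. Neurotoxicity scored when the animal falls off three times within 1 min. Readout is number of animals toxic/number tested at the stated time after dosing. TD50 with 95% confidence interval from the quantitative study.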
In general terms: In the rotarod test animals must keep their balance on a rotating rod.

Data set [2] in a line: Antiproliferative activity against human IMR32 cells assessed as cell viability after 48 hrs by formazan EZ4U dye based assay. Particulars: IMR-32, 48 h. The method, boiled down:
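HEK-293 (1.5 × 10⁴/well) or IMR-32 (2 × 10⁴/well) cells in DMEM with 10% FBS, 37 °C, 5% CO₂, grown 24 h to about 60% confluence; compounds 0.01–250 µM final, DMSO at most 1%, 48 h.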

Another data set concerns Rattus norvegicus. In words: Anticonvulsant activity in Sprague-Dawley rat assessed as protection against maximal electroshock-induced seizure at 30 mg/kg, po. It counts as functional.
Data set [3] has as its system Mus musculus. Description: Anticonvulsant activity in CF1 albino mouse assessed as protection against maximal electroshock-induced seizure at 30 mg/kg, ip after 4 hrs. The data set is classed as functional, organism-based. The method, boiled down: (§2)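 Male CF-1 mice dosed ip as suspension in 0.5% methylcellulose. Corneal electrodes deliver 60 Hz alternating current, 50 mA for […], after a drop of 0.5% tetracaine HCl in 0.9% NaCl per eye. Protection means abolition of hindlimb tonic extension; scored as protected/tested, or ED50 with 95% confidence interval.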
Background: In the maximal electroshock model the usual endpoint is tonic extension of the hind limbs.

Data set [4] has as its system Mus musculus. In words: Anticonvulsant activity in CF1 albino mouse assessed as protection against maximal electroshock-induced seizure at 3 mg/kg, ip after 0.5 hrs. The data set is classed as functional, organism-based. The method, boiled down: as §2
Data set [5] relates to Mus musculus. In words: Neurotoxicity in CF1 albino mouse at 100 mg/kg, ip after 4 hrs by rotarod test. The data set is classed as toxicity, organism-based. Particulars: in vivo. The method, boiled down: as §1
A further data set addresses Cytochrome P450 3A4 (Homo sapiens, UniProt P08684). Description: Inhibition of CYP3A4 (unknown origin) up to 10 uM. It counts as ADME.
Data set [6] deals with Mus musculus. Description: Neurotoxicity in CF1 albino mouse at 10 mg/kg, ip after 0.5 hrs by rotarod test. The data set is classed as toxicity, organism-based. Particulars: in vivo. Summed up: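 Rotarod neurotoxicity in male CF-1 mice dosed ip as 0.5% methylcellulose suspension: mouse placed on 1 inch knurled rod rotating at 6 rpm; toxicity when the animal falls off three times within 1 min, with other signs noted. Scored as toxic/tested at 0.5 h and 4 h.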

Data set [7] deals with Mus musculus. Description: Anticonvulsant activity in CF1 albino mouse assessed as protection against maximal electroshock-induced seizure at 30 mg/kg, ip after 0.5 hrs. It counts as functional, organism-based. The method, boiled down: as §2
In data set [8] the test system is Mus musculus. Description: Anticonvulsant activity in CF1 albino mouse assessed as protection against maximal electroshock-induced seizure at 10 mg/kg, ip after 0.5 hrs. The data set is classed as functional, organism-based. Summed up: as §2
Data set [9] concerns Mus musculus. In words: Neurotoxicity in CF1 albino mouse at 30 mg/kg, ip after 4 hrs by rotarod test. It counts as toxicity, organism-based. The note with it: in vivo. Summed up:
as §1

The target of data set [10] is T1, Histamine H3 receptor (Homo sapiens, UniProt Q9Y5N1). In words: Displacement of [3H]-Nalpha-methylhistamine from human recombinant histamine H3 receptor expressed in HEK293 cells after 90 mins. It counts as cell-based. On the technique in general: Loss of bound radioactivity is the signal in a displacement assay; it reports binding, not function.
Data set [11] concerns Mus musculus. In words: Neurotoxicity in CF1 albino mouse assessed as unable to grasp rotarod and death at 100 mg/kg, ip after 0.5 hrs by rotarod test. It counts as toxicity, organism-based. The note with it: in vivo. The method, boiled down:
(§3)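 Male albino CF-1 mice dosed ip with compound suspended in 0.5% methylcellulose, then placed on a 1-inch knurled plastic rod turning at 6 rpm. A fall three times within 1 min counted as neurotoxicity. Observations were made at 0.5 h and 4 h after dosing. Result given as animals showing toxicity per animals tested, with the kind of toxicity recorded.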

Data set [12] has as its system Mus musculus. In words: Anticonvulsant activity in CF1 albino mouse assessed as protection against subcutaneous pentetrazole-induced seizure at 30 mg/kg, ip after 4 hrs. The data set is classed as functional, organism-based. The method, boiled down: (§4)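 Male CF-1 mice, ip in 0.5% methylcellulose; pentetrazole at CD97 (85 mg/kg) injected subcutaneously in a loose fold of neck skin. Observed 30 min; absence of even a threshold seizure (single clonic spasm lasting at least 5 s) counted as protection. Scored protected/tested, or ED50.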

The subject of a further data set is Liver microsome. Description: Drug metabolism in human liver microsomes after 2 hrs by UPLC-MS/MS analysis. The data set is classed as ADME. Summed up:
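Pooled adult male and female human liver microsomes 1 mg/mL in 0.1 M Tris–HCl pH 7.4 with NADPH regeneration system; started after 5 min preincubation at 37 °C, incubated 2 h at 37 °C, stopped with cold methanol, centrifuged, supernatant analysed by UPLC with ESI tandem quadrupole MS.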

Data set [13] has as its system Mus musculus. Description: Anticonvulsant activity in CF1 albino mouse assessed as protection against subcutaneous pentetrazole-induced seizure at 30 mg/kg, ip after 0.5 hrs. The data set is classed as functional, organism-based. Summed up:
as §4

Data set [14] has as its system Mus musculus. In words: Anticonvulsant activity in CF1 albino mouse assessed as protection against subcutaneous pentetrazole-induced seizure at 100 mg/kg, ip after 0.5 hrs. The data set is classed as functional, organism-based. Summed up: as §4
Data set [15] concerns Mus musculus. Description: Neurotoxicity in CF1 albino mouse assessed as death at 300 mg/kg, ip after 0.5 hrs by rotarod test. Particulars: in vivo. It counts as toxicity, organism-based. Summed up: as §3
Data set [16] has as its system Mus musculus. In words: Neurotoxicity in CF1 albino mouse at 3 mg/kg, ip after 0.5 hrs by rotarod test. The data set is classed as toxicity, organism-based. The note with it: in vivo. Summed up: as §1
The subject of data set [17] is Mus musculus. Description: Anticonvulsant activity in CF1 albino mouse assessed as protection against subcutaneous pentetrazole-induced seizure at 100 mg/kg, ip after 4 hrs. The data set is classed as functional, organism-based. The method, boiled down: as §4
The target in data set [18] is T1, Histamine H3 receptor. In words: Antagonist activity at human recombinant histamine H3 receptor expressed in HEK293 cells assessed as inhibition of forskolin/(R)(-)-alpha-methylhistamine-induced cAMP accumulation after 1 hr by TR-FRET immunoassay. It counts as functional, cell-based. The method, boiled down:
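HEK293 cells stably expressing hH3R, stimulated 30 min at room temperature with (R)(-)-α-methylhistamine (15 nM), forskolin and antagonist (0.1 nM–10 µM range) added together. cAMP read by TR-FRET (Eu-cAMP tracer, ULight anti-cAMP antibody, 1 h), converted via cAMP standard curve to % maximal response. Sigmoidal dose–response fit; mean of three experiments, each in triplicate.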

Data set [19] deals with Mus musculus. Description: Neurotoxicity in CF1 albino mouse at 30 mg/kg, ip after 0.5 hrs by rotarod test. The data set is classed as toxicity, organism-based. Particulars: in vivo. The method, boiled down: as §1
Data set [20] concerns Mus musculus. In words: Anticonvulsant activity in CF1 albino mouse assessed as protection against 6 Hz-psychomotor-induced seizure at 50 mg/kg, ip after 0.25 hrs. It counts as functional, organism-based. The method, boiled down: (§5)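 Male CF-1 mice, ip suspension in 0.5% methylcellulose. Corneal stimulation 0.2 ms monopolar rectangular pulses at 6 Hz, 32 mA for 3 s via constant-current device; mice without minimal clonic phase seizure counted protected. Groups of four; read at 0.25, 0.5, 1, 2, 4 h; result as protected/tested.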

The test system of data set [21] is Mus musculus. Description: Anticonvulsant activity in CF1 albino mouse assessed as protection against 6 Hz-psychomotor-induced seizure at 50 mg/kg, ip after 2 hrs. The data set is classed as functional, organism-based. Summed up:
as §5

For data set [22], the system named is Mus musculus. Description: Anticonvulsant activity in CF1 albino mouse assessed as protection against 6 Hz-psychomotor-induced seizure at 50 mg/kg, ip after 4 hrs. The data set is classed as functional, organism-based. The method, boiled down: as §5
In data set [23] the test system is Mus musculus. In words: Anticonvulsant activity in CF1 albino mouse assessed as protection against maximal electroshock-induced seizure at 100 mg/kg, ip after 0.5 hrs. The data set is classed as functional, organism-based. Summed up:
as §2

In data set [24] the test system is Mus musculus. In words: Neurotoxicity in CF1 albino mouse at 50 mg/kg, ip after 0.25 hrs by rotarod test. The data set is classed as toxicity, organism-based. The note with it: in vivo. The method, boiled down:
as §1

Data set [25] concerns Mus musculus. Description: Anticonvulsant activity in CF1 albino mouse assessed as protection against maximal electroshock-induced seizure at 100 mg/kg, ip after 4 hrs. The data set is classed as functional, organism-based. The method, boiled down: as §2
Data set [26] relates to Mus musculus. Description: Neurotoxicity in CF1 albino mouse at 50 mg/kg, ip after 4 hrs by rotarod test. It counts as toxicity, organism-based. Particulars: in vivo. The method, boiled down: as §1
In data set [27] the test system is Mus musculus. Description: Neurotoxicity in CF1 albino mouse at 50 mg/kg, ip after 2 hrs by rotarod test. The data set is classed as toxicity, organism-based. Particulars: in vivo. Summed up:
as §1

SMILES strings stand for the structures. Calls of active or inactive are those of the source.

T1 sequence (Q9Y5N1 whole entry): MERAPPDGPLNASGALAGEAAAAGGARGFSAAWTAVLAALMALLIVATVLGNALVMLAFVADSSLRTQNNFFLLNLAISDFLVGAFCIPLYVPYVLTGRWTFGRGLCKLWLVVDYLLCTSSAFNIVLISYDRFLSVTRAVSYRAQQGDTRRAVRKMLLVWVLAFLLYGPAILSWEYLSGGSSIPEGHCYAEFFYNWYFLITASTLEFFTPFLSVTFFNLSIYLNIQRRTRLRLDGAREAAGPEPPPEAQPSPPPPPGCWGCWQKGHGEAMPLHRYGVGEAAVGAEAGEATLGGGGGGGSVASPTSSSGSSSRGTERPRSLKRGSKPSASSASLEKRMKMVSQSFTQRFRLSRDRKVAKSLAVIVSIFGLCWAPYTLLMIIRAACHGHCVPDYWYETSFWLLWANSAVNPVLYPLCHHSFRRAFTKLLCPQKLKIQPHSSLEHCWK
Sequence of Cytochrome P450 3A4 (P08684 whole entry): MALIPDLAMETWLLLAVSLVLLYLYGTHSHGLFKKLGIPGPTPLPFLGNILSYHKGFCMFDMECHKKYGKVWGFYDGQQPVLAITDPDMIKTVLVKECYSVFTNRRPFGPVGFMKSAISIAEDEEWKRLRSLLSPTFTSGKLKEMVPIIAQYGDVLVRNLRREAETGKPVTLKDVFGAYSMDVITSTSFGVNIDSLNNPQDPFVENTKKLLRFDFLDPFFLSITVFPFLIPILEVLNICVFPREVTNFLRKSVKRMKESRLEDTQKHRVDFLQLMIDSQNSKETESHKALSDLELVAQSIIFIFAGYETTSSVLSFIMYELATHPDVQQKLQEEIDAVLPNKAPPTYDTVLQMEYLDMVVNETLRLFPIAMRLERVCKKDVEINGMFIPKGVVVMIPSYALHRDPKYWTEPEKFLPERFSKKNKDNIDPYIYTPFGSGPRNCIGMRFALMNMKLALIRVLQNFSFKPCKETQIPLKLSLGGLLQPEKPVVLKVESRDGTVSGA

The term IC50 denotes the midpoint of a concentration-inhibition curve. For orientation: Ki means a measure of affinity in units of concentration, obtained from inhibition or displacement. Broadly, the EC50 is the concentration needed to bring the measured effect to its halfway point. Turning to `CC1CCCN(CCCCCOc2ccc(Cl)cc2)C1.O=C(O)C(=O)O` (stereo unspecified), the Activity entry in the data set with Mus musculus [1] is “Non-toxic”; in the data set on Rattus norvegicus, 25%; with Mus musculus [5], “Non-toxic”; with Mus musculus [6], “Non-toxic”; in the data set with Mus musculus [9] it was “Non-toxic”; in the data set on Mus musculus [11], “Toxic”. Also, the Activity result is on record as “Toxic” with Mus musculus [15], “Non-toxic” with Mus musculus [16] and “Non-toxic” in the data set on Mus musculus [19]. In data set [2], the half-inhibitory concentration (IC50) was 89000 nM. Also, the outcome with Mus musculus [3], in the data set on Mus musculus [4], with Mus musculus [8], with Mus musculus [12], in the data set with Mus musculus [13] and with Mus musculus [14] was inactive. For the same compound, the outcome in the data set with Mus musculus [17] was inactive. On Cytochrome P450 3A4, the “inhibition (INH)” value was “Not Active”. Further, in the data set with Mus musculus [7], the result was Active. Besides, the inhibition constant Ki on Histamine H3 receptor [10] is 133 nM. Further, in the data set on Liver microsome, the Drug metabolism entry is on record as “metabolite_detected”. The EC50 at Histamine H3 receptor [18] was 72 nM.

As for `Clc1ccc(OCCCCCCCN2CCCCCC2)cc1.O=C(O)C(=O)O`, the Activity result in the data set with Mus musculus [1] is reported as “Non-toxic”; in the data set with Rattus norvegicus, 25%; in the data set with Mus musculus [5], “Non-toxic”; in the data set with Mus musculus [6] it was “Non-toxic”; in the data set on Mus musculus [9], “Non-toxic”; in the data set on Mus musculus [24] it was “Non-toxic”. For the same compound, the Activity entry with Mus musculus [11] is “Toxic”; in the data set on Mus musculus [26], “Non-toxic”; in the data set with Mus musculus [16], “Non-toxic”; in the data set on Mus musculus [27], “Non-toxic”; with Mus musculus [19], “Non-toxic”. Further, the outcome in the data set on Mus musculus [20], in the data set with Mus musculus [3], in the data set on Mus musculus [4], with Mus musculus [21], in the data set on Mus musculus [22] and in the data set on Mus musculus [8] was inactive. For the same compound, the outcome in the data set with Mus musculus [12] and in the data set on Mus musculus [13] was inactive. Besides, the result with Mus musculus [7], with Mus musculus [23] and with Mus musculus [25] was Active. For the same compound, the Ki at Histamine H3 receptor [10] is 203 nM.

As for `COc1cccc2c1C(=O)c1c(O)c3c(c(O)c1C2=O)C[C@@](O)(C(=O)CO)C[C@@H]3O[C@H]1C[C@H](N)[C@H](O)[C@H](C)O1` [DOXORUBICIN], the IC50 in data set [2] is 5.1 nM.
